Among the data in ChEMBL document CHEMBL1154810, “Synthesis, characterization and biocidal activity of new organotin complexes of 2-(3-oxocyclohex-1-enyl)benzoic acid” (Eur J Med Chem, 2010) are MIC and IC50 values, retold here.

≈ marks a conversion by molar mass, not a printed value.

One experiment deals with Candida albicans. The experiment is described as follows: Antimicrobial activity against Candida albicans ATCC 18804 after 48 hrs. Type of experiment: functional. Particulars: ATCC 18804, 48 h. The gist of the method: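 Broth microdilution MIC per NCCLS M27-A in RPMI 1640. Yeasts were pre-grown on Sabouraud medium, 24 h for C. albicans and 48 h for C. neoformans. Compound solution was added to wells, then incubated 37 °C for 48 h. Ketoconazol was the positive control and DMSO 1 and 2% in RPMI the negative controls. Triplicate runs. MIC was the lowest concentration giving an optically clear well, judged visually against the drug-free growth control.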
In the case of `CC(=O)N1CCN(c2ccc(OCC3COC(Cn4ccnc4)(c4ccc(Cl)cc4Cl)O3)cc2)CC1` (configuration not stated) [KETOCONAZOLE], the MIC was 0.24 µM (≈ 0.128 µg/mL).

The next experiment relates to HEK293. The experiment is described as follows: Cytotoxicity against HEK293 cells after 24 hrs by MTT assay. In kind it is cell-based, Homo sapiens.
Details: not given
(In general: Formazan colour is commonly taken as a measure of viable cells.)
Compound TRIBUTYLCHLOROSTANNANE displayed an IC50 of 40 nM.

DICHLORODIMETHYLSTANNANE had an IC50 of 10 nM.

As to DIBUTYLDICHLOROSTANNANE, the IC50 came out at 30 nM.

The compound CHLOROTRIPHENYLSTANNANE came in with an IC50 of 10 nM.

Take CHLOROTRIMETHYLSTANNANE: the midpoint of inhibition, the IC50, lay at 8 nM.

In the case of DICHLORODIPHENYLSTANNANE, the IC50 stood at 50 nM.

As a reminder, the MIC is the smallest concentration in the dilution series that meets the test's criterion for growth inhibition. Lower therefore signals inhibition by little substance. One may read the IC50 as the point on the concentration scale where inhibition reaches its midpoint.
